Activity calls are given as the source filed them. No cut-off for these calls is given here.
How the values were obtained:
Mus musculus [1] = test: Anticonvulsant activity in mouse CF1 albino assessed as inhibition of minimal electric shock-induced seizure at 60 mg/kg, ip after 0.5 hrs; type: functional, organism-based; parameters: dose 60 mg/kg
How it was run: (§1)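 6 Hz psychomotor seizure model in male CF-1 albino mice dosed i.p. Four mice per time point (0.25, 0.5, 1, 2, 4 h) received corneal-electrode current of 32 mA for 3 s. Untreated mice show a minimal clonic phase followed by stereotyped automatistic behaviour. Results given as number protected out of 4.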

Mus musculus [2] = test: Anticonvulsant activity in mouse CF1 albino assessed as inhibition of minimal electric shock-induced seizure at 60 mg/kg, ip after 2 hrs; type: functional, organism-based; parameters: dose 60 mg/kg; how it was run: as §1
Mus musculus [3] = test: Anticonvulsant activity in mouse CF1 albino assessed as inhibition of minimal electric shock-induced seizure at 60 mg/kg, ip after 0.25 hrs; type: functional, organism-based; parameters: dose 60 mg/kg; how it was run: as §1
Mus musculus [4] = test: Anticonvulsant activity in mouse CF1 albino assessed as inhibition of minimal electric shock-induced seizure at 100 mg/kg, ip after 4 hrs; type: functional, organism-based; parameters: dose 100 mg/kg; how it was run: as §1
Mus musculus [5] = test: Anticonvulsant activity in mouse CF1 albino assessed as inhibition of minimal electric shock-induced seizure at 100 mg/kg, ip after 1 hr; type: functional, organism-based; parameters: dose 100 mg/kg; how it was run: as §1
Mus musculus [6] = test: Anticonvulsant activity in mouse CF1 albino assessed as inhibition of minimal electric shock-induced seizure at 60 mg/kg, ip after 4 hrs; type: functional, organism-based; parameters: dose 60 mg/kg; how it was run: as §1
Mus musculus [7] = test: Anticonvulsant activity in mouse CF1 albino assessed as inhibition of minimal electric shock-induced seizure at 100 mg/kg, ip after 0.25 hrs; type: functional, organism-based; parameters: dose 100 mg/kg; how it was run: as §1
Mus musculus [8] = test: Anticonvulsant activity in mouse CF1 albino assessed as inhibition of minimal electric shock-induced seizure at 100 mg/kg, ip after 0.5 hrs; type: functional, organism-based; parameters: dose 100 mg/kg; how it was run: as §1
Mus musculus [9] = test: Anticonvulsant activity in mouse CF1 albino assessed as inhibition of minimal electric shock-induced seizure at 60 mg/kg, ip after 1 hr; type: functional, organism-based; parameters: dose 60 mg/kg; how it was run: as §1
Mus musculus [10] = test: Anticonvulsant activity in mouse CF1 albino assessed as inhibition of minimal electric shock-induced seizure at 30 mg/kg, ip after 2 hrs; type: functional, organism-based; parameters: dose 30 mg/kg; how it was run: as §1
Mus musculus [11] = test: Anticonvulsant activity in mouse CF1 albino assessed as inhibition of maximal electric shock-induced seizure at 300 mg/kg, ip after 4 hrs; type: functional, organism-based; parameters: dose 300 mg/kg
How it was run: (§2)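 Male CF-1 albino mice (18–25 g); compound suspended in 0.5% methyl cellulose/water or PEG 200, given i.p. at 30, 100 and 300 mg/kg (0.01 mL/g). Tested 0.5 or 4 h after dosing. Protection = abolition of hind limb tonic extensor component of MES seizure.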

Mus musculus [12] = test: Neurotoxicity against mouse CF1 albino assessed as minimal motor impairment at 300 mg/kg, ip after 0.5 hrs by rotord test; type: toxicity, organism-based; parameters: dose 300 mg/kg, route intraperitoneal; settings: in vivo
How it was run: (§3)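 Rotorod minimal motor impairment in male CF-1 albino mice (18–25 g) after i.p. dosing at 30, 100 or 300 mg/kg in 0.5% methyl cellulose/water or PEG 200. Mice placed on a rod rotating at 6 rpm at 0.5 or 4 h. Value is minimum dose causing impairment in at least one mouse.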

Mus musculus [13] = test: Neurotoxicity against mouse CF1 albino assessed as minimal motor impairment at 300 mg/kg, ip after 4 hrs by rotord test; type: toxicity, organism-based; parameters: dose 300 mg/kg, route intraperitoneal; settings: in vivo; how it was run: as §3
Mus musculus [14] = test: Anticonvulsant activity in ip dosed mouse CF1 albino assessed as inhibition of maximal electric shock-induced seizure after 0.5 hrs; type: functional; how it was run: as §2
Mus musculus [15] = test: Anticonvulsant activity in mouse CF1 albino assessed as inhibition of subcutaneous metrazole-induced seizure at 300 mg/kg, ip after 0.5 hrs; type: functional, organism-based; parameters: dose 300 mg/kg
Mus musculus [16] = test: Anticonvulsant activity in mouse CF1 albino assessed as inhibition of subcutaneous metrazole-induced seizure at 300 mg/kg, ip after 4 hrs; type: functional, organism-based; parameters: dose 300 mg/kg
Mus musculus [17] = test: Anticonvulsant activity in mouse CF1 albino assessed as inhibition of minimal electric shock-induced seizure at 30 mg/kg, ip after 4 hrs; type: functional, organism-based; parameters: dose 30 mg/kg; how it was run: as §1

Compound	Activity (Mus musculus [1])	Activity (Mus musculus [2])	Activity (Mus musculus [3])	Activity (Mus musculus [4])	Activity (Mus musculus [5])	Activity (Mus musculus [6])	Activity (Mus musculus [7])	Activity (Mus musculus [8])	Activity (Mus musculus [9])	Activity (Mus musculus [10])	Activity (Mus musculus [11])	Activity (Mus musculus [12])	Activity (Mus musculus [13])	Activity (Mus musculus [14]) [mg/kg]	Activity (Mus musculus [15])	Activity (Mus musculus [16])	Activity (Mus musculus [17])
CCCCCCCOc1c(C(=O)N/N=C/c2ccc([N+](=O)[O-])cc2)sc(C(=O)N/N=C/c2ccc([N+](=O)[O-])cc2)c1OCCCCCCC	inactive	inactive	inactive	inactive	inactive	inactive	inactive	Active	inactive	–	–	–	–	–	–	–	–
C/C(=N\NC(=O)c1sc(C(=O)N/N=C(\C)c2cccs2)c2c1OCCO2)c1cccs1	–	–	–	inactive	–	–	–	–	–	inactive	inactive	Not Active	Not Active	300	inactive	inactive	inactive

— ChEMBL document CHEMBL1155262, “A new class of anticonvulsants possessing 6 Hz activity: 3,4-dialkyloxy thiophene bishydrazones” (Eur J Med Chem, 2009)
